# SIRT5 inh: blocks human SIRT5 desuccinylation of peptide. 1.1% of 330,000 active. AID 652115. Q9NXA8. inhibition, % at 15 µM. Purified SirT5, succinyl-peptide AMC, trypsin-coupled fluorescence; in the data active means inhibition above about 15%; inconclusive means no clear call, values can overlap the other calls
# Target sequence (Q9NXA8 whole entry, looked up): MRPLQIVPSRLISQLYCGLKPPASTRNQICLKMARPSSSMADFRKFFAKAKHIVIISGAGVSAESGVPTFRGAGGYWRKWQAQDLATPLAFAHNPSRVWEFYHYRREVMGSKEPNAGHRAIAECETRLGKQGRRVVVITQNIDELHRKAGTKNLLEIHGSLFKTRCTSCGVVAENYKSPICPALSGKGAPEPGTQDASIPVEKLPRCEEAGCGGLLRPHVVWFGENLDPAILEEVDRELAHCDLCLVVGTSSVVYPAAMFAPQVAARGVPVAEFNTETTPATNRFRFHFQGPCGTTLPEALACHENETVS
# DENV2 CPE rescue: protects cells from dengue virus 2 cytopathic effect. 1.7% of 350,000 active. CPE inhibition, % at 9.99 µM. DENV2-infected cells, cytopathic effect rescue, plate reader; in the data active means CPE inhibition above about 20%, passing the limit was not always enough; inconclusive means no clear call, values can overlap the other calls; tested in BHK-21 cells;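 further: 0% = median of neutral control wells and 100% = median of positive control wells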
# E-sel inducer: induces E-selectin expression in human endothelial cells; AID 686992; activation, % at 7.58 µM; HUVEC E-selectin immunofluorescence imaging; normalized: neutral wells 0, TNF-alpha wells 100; 0.37% of 260,000 active;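 active means mean E-selectin-positive cell signal at least 10% of the positive control, reached in at least 60% of replicates, without over 20% cell loss; inconclusive means no rule given, readout overlaps actives, possibly toxicity-flagged; inactive means the rest, including those meeting only one limit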
#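 Read-out basis: % PE-positive cells; Test system: HUVEC primary endothelial cells; Technique: immunofluorescence imaging; Dosing: single-point compound dose.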
# The depositor's hits bear a star; ? = inconclusive; · = not tested or not shown; ! = not confirmed by another sample. This is a sample that favours compounds with a hit; in the whole collection about 2.9% have one here.
SMILES,SIRT5 inh,DENV2 CPE rescue,E-sel inducer
CO[C@@H]1CC[C@@H]2CCOc3ccc(C#N)cc3C(=O)N(C)C[C@H](C)C(=O)N(C)C[C@H]1O2,-2,8,0
CCS(=O)(=O)C1=NN2C(=N)/C(=C\c3ccc(OCCOc4cccc(OC)c4)c(OC)c3)C(=O)N=C2S1,18*,-2,2
Cc1noc(C)c1S(=O)(=O)Nc1ccc2c(c1)C(=O)N([C@H](C)CO)C[C@H](C)[C@@H](CN(C)S(=O)(=O)c1ccccc1)OCCCC[C@H](C)O2,2,-16,0
CCOC(=O)C1=C(C)N=c2sc(=Cc3cc(Cl)c(OCC(=O)O)c(OC)c3)c(=O)n2C1c1ccccc1Cl (configuration not stated),24*,-10,0
C=CCN(CC=C)C(=O)C1CCN(Cc2ccc(OCc3ccccc3)cc2)CC1,-4,1,0
O=C1NC[C@H](c2ccccc2)OC(=O)[C@@H](Cc2ccc(F)cc2)CC/C=C/C[C@H]1CC(=O)N(CCO)Cc1ccccc1,4,2,0
CCC(C)N(C(=O)Cn1cnc2c1c(=O)n(C)c(=O)n2C)C1CCS(=O)(=O)C1 (configuration not stated),0,8,-1
C[C@H]1CCCCO[C@H](CN(C)Cc2ccc(C(=O)O)cc2)[C@@H](C)CN([C@@H](C)CO)C(=O)c2cc(NS(=O)(=O)c3ccccc3)ccc2O1,·,?,2
COCC(=O)Oc1c(S(=O)(=O)c2ccccc2)c(C)nn1C(C)(C)C,0,-8,·
CO[C@@H]1CN(C)C(=O)c2ccc(NC(=O)Nc3ccc(Cl)cc3)cc2OC[C@H](C)N(C)C[C@@H]1C,-3,-1,0
COc1ccc(CCNC(=O)CCNC(=O)c2ccc(Cl)cc2)cc1OC,1,1,11
C[C@H]1CN([C@@H](C)CO)S(=O)(=O)c2ccc(-c3cccc(F)c3)cc2O[C@H]1CN(C)S(=O)(=O)c1ccc(F)cc1,20*,-2,0
Cc1ccc(CN2CCN(Cc3cnn(-c4ccc(Cl)cc4)c3)CC2CCO)o1 (configuration not stated),26*,3,·
CCOC(=O)C1Nc2ccc(C(=O)O)cc2C2C=CCC12 (configuration not stated),14,4,·
O=C(N[C@@H]1C=C[C@H](CC(=O)N2CCc3ccccc3C2)O[C@@H]1CO)C1CCC1,-2,98*,1
C[C@@H]1CCCCO[C@@H](CN(C)C(=O)c2ccncc2)[C@@H](C)CN([C@H](C)CO)C(=O)c2cc(NC(=O)Cc3ccccc3)ccc2O1,5,24*!,0
O=C(c1ccccc1)N1CC[C@@H]2[C@H](CO)Nc3ccc(C#Cc4cccc(F)c4)cc3[C@@H]21,·,116*,0
O=C(NCC1CCCO1)/C(=C/c1ccccc1)NC(=O)c1ccccc1 (configuration not stated),1,0,0
O=C(Cn1nc(-c2ccc(Cl)cc2)ccc1=O)NCC1CCCO1 (configuration not stated),19*,-7,0
Cc1ccc(-c2nn(Cc3ccccc3)cc2C(=O)NCC2CCCO2)cc1 (configuration not stated),-2,5,·
c1ccc(-c2nnc(-c3ccccc3)nn2)cc1,4,1,·
O=C1/C(=C\c2c(NCCOCCO)nc3ccccn3c2=O)SC(=S)N1Cc1ccco1,-3,-4,73*
C[C@H]1CN([C@@H](C)CO)C(=O)c2cc(NC(=O)Nc3ccc4c(c3)OCO4)ccc2O[C@H]1CN(C)C,13,4,-8
Cc1c(Nc2nc3ccccc3nc2NS(=O)(=O)c2ccccc2)c(=O)n(-c2ccccc2)n1C,1,-3,·
O=C(C[C@H]1C/C=C\CC[C@H](Cc2ccc(F)cc2)C(=O)O[C@@H](c2ccccc2)CNC1=O)N[C@@H](CO)Cc1ccccc1,-2,·,0
SMILES,SIRT5 inh,DENV2 CPE rescue,E-sel inducer
C[C@@H]1CN([C@H](C)CO)S(=O)(=O)c2ccc(Br)cc2O[C@H]1CN(C)Cc1cccc(C(=O)O)c1,1,-7,0
C[C@H]1CN([C@@H](C)CO)C(=O)c2cccc(NC(=O)C3CC3)c2O[C@@H]1CN(C)C,4,23*,-5
CCCC(=O)Nc1ccc2c(c1)OC[C@@H](C)N(Cc1ccccc1)C[C@@H](C)[C@H](OC)CN(C)C2=O,-1,-5,0
CCN(CC)CCN1C(=O)C(=O)/C(=C(/O)c2ccc(S(=O)(=O)N3CCOCC3)cc2)C1c1ccccc1 (configuration not stated),1,-1,·
CC(=O)c1cnc2c(-c3ccccc3)c(C(F)(F)F)nn2c1C,-2,-2,3
O=C(Nc1ccccc1)[C@@H]1[C@@H](CO)[C@@H]2Cn3c(cccc3=O)[C@@H]2N1CC1CCOCC1,-2,?,0
CC(C)CC#Cc1ccc2c(c1)O[C@@H](CN(C)Cc1ccc3c(c1)OCO3)[C@@H](C)CN([C@H](C)CO)S2(=O)=O,·,9,·
CCOC(=O)c1ccccc1NC(=O)c1ccc2c(SCC(=O)O)c3c(nc2c1)CCCC3,22*,0,-1
CCOC(=O)N1CCC(C(=O)NNC(=O)c2ccc(Cl)cc2Cl)CC1,1,45*,·
C[C@H](CO)N1C[C@H](C)[C@@H](CN(C)Cc2ccc(C(F)(F)F)cc2)OCCCC[C@H](C)Oc2ccc(NS(=O)(=O)c3ccc(Cl)cc3)cc2C1=O,19*,4,0
C[C@@H](O)C#Cc1ccc([C@H]2[C@H](CO)N3CCCCN(S(=O)(=O)Cc4ccccc4)C[C@@H]23)cc1,2,-6,0
C[C@@H]1CN([C@@H](C)CO)C(=O)c2cc(NC(=O)C3CCCCC3)ccc2O[C@@H](C)CCCCO[C@@H]1CN(C)Cc1ccc(C(F)(F)F)cc1,·,0,0
CCOC(=O)c1cnc2ccc(OCC)cc2c1NCCCN1CCOCC1,27*,-2,·
C[C@@H]1CN([C@H](C)CO)C(=O)c2cc(N(C)C)ccc2O[C@H]1CN(C)C(=O)Nc1ccc(F)cc1,34*,12,·
CCOc1ccc(OCCC(=O)N2CCc3cc(OC)c(OC)cc3C2)cc1,-21,-9,·
CC(C)CC#Cc1ccc2c(c1)O[C@H](CN(C)Cc1ccc3c(c1)OCO3)[C@H](C)CN([C@H](C)CO)S2(=O)=O,14*,-4,·
COC(=O)c1ccc(CSCC(=O)Nc2ccccc2)cc1,-1,4,·
COc1cccc(S(=O)(=O)N(C)C[C@H]2Oc3cc(C4=CCCC4)ccc3S(=O)(=O)N([C@@H](C)CO)C[C@H]2C)c1,21*,-8,0
COc1ccc2c3c([nH]c2c1)[C@H](CO)N(C(=O)c1cccc(F)c1)CC31CCN(C(=O)c2ccccc2)CC1,2,12,0
O=C(NCCN1CCCCC1)[C@H]1[C@H](CO)[C@H]2Cn3c(cccc3=O)[C@H]2N1C(=O)C1CC1,-2,18,0
CC1CCCN(CCCN2C(=O)C3C(C(=O)Nc4ccc(Cl)cc4)C4C=CC3(O4)C2C(=O)NC2CCCCC2)C1 (configuration not stated),-3,1,·
Cn1c(CCC(=O)OCC(=O)NCC(F)(F)F)nc(=O)c2ccccc21,-2,-3,1
CCC(=O)Nc1ccc2c(c1)OC[C@@H](C)N(C(=O)Cc1cccnc1)C[C@@H](C)[C@H](OC)CN(C)C2=O,-6,27*,0
C[C@H]1CN([C@@H](C)CO)S(=O)(=O)c2ccc(C#Cc3ccccc3F)cc2O[C@@H]1CN(C)C(=O)Cc1ccccc1,1,-3,0
CCC(=O)Nc1nc(C)c(C(=O)N2CCCCC2)s1,-4,-6,·
COc1cc(C2CC(=O)c3c(O)cc(O)cc3O2)ccc1O (configuration not stated),1,-8,·
CC1CCC(NC(=O)CN2C(=O)NC3(CCCCC3C)C2=O)CC1 (configuration not stated),9,-5,0
C[C@@H]1CN([C@@H](C)CO)C(=O)Cc2cc(NS(C)(=O)=O)ccc2O[C@H]1CN(C)Cc1ccc(C(F)(F)F)cc1,10,20*,0
CCOC(=O)[C@H]1[C@H]2COc3ccc(Cl)cc3[C@H]2N2C(=O)CNC(=O)[C@@]12C,5,2,0
